{"source": "ChEMBL document CHEMBL4017523", "about": "“Computer-Aided Identification and Lead Optimization of Dual Murine Double Minute 2 and 4 Binders: Structure-Activity Relationship Studies and Pharmacological Activity” (J Med Chem, 2017)", "key": {"SH-SY5Y [1]": {"test_system": "SH-SY5Y", "experiment": "Antiproliferative activity against human SH-SY5Y cells at 1 uM after 24 hrs in presence of […] by MTS assay relative to control", "assay_type": "functional", "summary_of_the_method": "(§1)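 Cells treated for 24 h, either alone or combined with reference MDM2 inhibitor (1 μM) and/or MDM4 inhibitor (1 μM). Drug medium then swapped for fresh medium and growth continued before MTS read-out. Data given as percent of untreated control set to 100% (mean ± SEM, N = 3).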"}, "U-87 MG [2]": {"test_system": "U-87 MG", "experiment": "Antiproliferative activity against human U87MG cells at 1 uM after 24 hrs by MTS assay", "assay_type": "functional, cell-based", "settings": "U-87MG ATCC", "summary_of_the_method": "as §1"}, "SH-SY5Y [3]": {"test_system": "SH-SY5Y", "experiment": "Antiproliferative activity against human SH-SY5Y derived cancer stem cells after 7 days by MTS assay", "assay_type": "functional, cell-based", "summary_of_the_method": "(§2)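 Cancer stem cells isolated by culturing 2.5 × 10^6 tumor cells without serum in NSC medium for 7 days. Treated with test agent (100 nM–10 μM) for 7 days, drug-containing medium renewed every 3 days. Proliferation measured by MTS and expressed as percent of control (mean ± SEM, N = 3).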"}, "U-87 MG [4]": {"test_system": "U-87 MG", "experiment": "Antiproliferative activity against human U87MG derived cancer stem cells after 7 days by MTS assay", "assay_type": "functional, cell-based", "settings": "U-87MG ATCC", "summary_of_the_method": "as §2"}, "SH-SY5Y [5]": {"test_system": "SH-SY5Y", "experiment": "Antiproliferative activity against human SH-SY5Y cells at 1 nM to 100 uM after 72 hrs by neutral red dye-based assay", "assay_type": "functional, cell-based", "summary_of_the_method": "(§3)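 Cells exposed to DMSO control or test agent at 1 nM to 100 μM for 72 h. Drug medium replaced, then 0.33% neutral red solution added at 10% of medium volume for 2 h at 37 °C. After PBS rinse, dye extracted with 1% glacial acetic acid/50% ethanol in PBS with 10 min shaking. Absorbance read at 540 nm.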"}, "SH-SY5Y [6]": {"test_system": "SH-SY5Y", "experiment": "cells", "settings": "Homo sapiens, 24 h, read-out: Activity"}, "SH-SY5Y [7]": {"test_system": "SH-SY5Y", "experiment": "Antiproliferative activity against human SH-SY5Y cells after 24 hrs by MTS assay"}, "U-87 MG [8]": {"test_system": "U-87 MG", "experiment": "Antiproliferative activity against human U87MG cells at 1 nM to 100 uM after 72 hrs by neutral red dye-based assay", "assay_type": "functional, cell-based", "settings": "U-87MG ATCC", "summary_of_the_method": "as §3"}, "Protein Mdm4": {"target": "T1, Protein Mdm4 (Homo sapiens, UniProt O15151)", "T1 sequence (O15151 whole entry)": "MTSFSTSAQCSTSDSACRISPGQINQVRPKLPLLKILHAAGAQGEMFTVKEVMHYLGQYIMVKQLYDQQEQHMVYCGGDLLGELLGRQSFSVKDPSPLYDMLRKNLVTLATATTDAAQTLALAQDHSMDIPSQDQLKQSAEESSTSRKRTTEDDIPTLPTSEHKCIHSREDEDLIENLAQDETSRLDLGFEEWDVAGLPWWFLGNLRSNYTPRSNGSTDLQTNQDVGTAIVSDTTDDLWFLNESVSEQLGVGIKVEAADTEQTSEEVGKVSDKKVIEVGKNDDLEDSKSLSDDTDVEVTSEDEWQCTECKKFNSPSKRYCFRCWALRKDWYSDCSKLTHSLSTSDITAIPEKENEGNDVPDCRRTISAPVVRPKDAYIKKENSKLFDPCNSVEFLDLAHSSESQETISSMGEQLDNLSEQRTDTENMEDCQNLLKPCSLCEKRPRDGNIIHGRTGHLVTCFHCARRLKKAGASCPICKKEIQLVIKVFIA", "experiment": "Inhibition of MDM4 in human SH-SY5Y cells assessed as reduction in MDM4 interaction with p53 after 10 mins by quantitative sandwich immune-enzymatic assay", "assay_type": "cell-based"}, "[9]": {"target": "T2, Protein Mdm4 (Homo sapiens) (UniProt O15151)", "T2 sequence (whole entry)": "T1 sequence (O15151 whole entry)", "experiment": "Inhibition of MDM4 in human SH-SY5Y cells assessed as increase in p21 mRNA levels at 1 uM after 24 hrs by RT-qPCR analysis", "assay_type": "cell-based", "summary_of_the_method": "(§4)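 Cells incubated 24 h with agents at 1 μM, alone or combined with MDM2 inhibitor. RNA extracted and MDM2, PUMA and p21 transcripts quantified by real-time RT-PCR. Results reported as fold change versus control (mean ± SEM, N = 3).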"}, "SH-SY5Y [10]": {"test_system": "SH-SY5Y", "experiment": "Antiproliferative activity against human SH-SY5Y cells at 1 uM after 24 hrs in presence of Nutlin-3 by MTS assay relative to control", "assay_type": "functional", "summary_of_the_method": "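Cells were exposed to compound for 24 h, alone or with 1 μM MDM2 inhibitor. Drug medium was then replaced with fresh medium, and cells grew for a further 3 days before the MTS read-out. Values are % of control (100%), mean ± SEM, N=3. For SH-SY5Y, IC50 came from a sigmoid dose-response fit.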"}, "[11]": {"target": "T2, Protein Mdm4 (Homo sapiens)", "experiment": "Inhibition of MDM4 in human SH-SY5Y cells assessed as increase in MDM2 mRNA levels at 1 uM after 24 hrs by RT-qPCR analysis", "assay_type": "cell-based", "summary_of_the_method": "as §4"}, "[12]": {"target": "T2, Protein Mdm4 (Homo sapiens)", "experiment": "Inhibition of MDM4 in human SH-SY5Y cells assessed as accumulation of p53 at 1 uM after 24 hrs by Western blot analysis", "assay_type": "cell-based", "summary_of_the_method": "(§5)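 Cells treated 24 h with DMSO control or agents at 1 μM, alone or combined with 1 μM MDM2 inhibitor. Cells lysed in RIPA buffer and run on 8.5% SDS-PAGE. Blots probed overnight at 4 °C with anti-p53 (1:200), using GAPDH as loading control. Bands quantified by densitometry as percent OD versus control (mean ± SEM, N = 2).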"}, "[13]": {"target": "T2, Protein Mdm4 (Homo sapiens)", "experiment": "Inhibition of MDM4 in human SH-SY5Y cells assessed as increase in PUMA mRNA levels at 1 uM after 24 hrs by RT-qPCR analysis", "assay_type": "cell-based", "summary_of_the_method": "as §4"}, "[14]": {"target": "T2, Protein Mdm4 (Homo sapiens)", "experiment": "Inhibition of MDM4 in human SH-SY5Y cells assessed as increase in p21 mRNA levels at 1 uM after 24 hrs in presence of Nutlin-3 by RT-qPCR analysis", "assay_type": "cell-based", "summary_of_the_method": "as §4"}, "[15]": {"target": "T2, Protein Mdm4 (Homo sapiens)", "experiment": "Inhibition of MDM4 in human SH-SY5Y cells assessed as accumulation of p53 at 1 uM after 24 hrs in presence of Nutlin-3 by Western blot analysis", "assay_type": "cell-based", "summary_of_the_method": "as §5"}, "[16]": {"target": "E3 ubiquitin-protein ligase Mdm2 (Homo sapiens, UniProt Q00987)", "sequence (Q00987 whole entry)": "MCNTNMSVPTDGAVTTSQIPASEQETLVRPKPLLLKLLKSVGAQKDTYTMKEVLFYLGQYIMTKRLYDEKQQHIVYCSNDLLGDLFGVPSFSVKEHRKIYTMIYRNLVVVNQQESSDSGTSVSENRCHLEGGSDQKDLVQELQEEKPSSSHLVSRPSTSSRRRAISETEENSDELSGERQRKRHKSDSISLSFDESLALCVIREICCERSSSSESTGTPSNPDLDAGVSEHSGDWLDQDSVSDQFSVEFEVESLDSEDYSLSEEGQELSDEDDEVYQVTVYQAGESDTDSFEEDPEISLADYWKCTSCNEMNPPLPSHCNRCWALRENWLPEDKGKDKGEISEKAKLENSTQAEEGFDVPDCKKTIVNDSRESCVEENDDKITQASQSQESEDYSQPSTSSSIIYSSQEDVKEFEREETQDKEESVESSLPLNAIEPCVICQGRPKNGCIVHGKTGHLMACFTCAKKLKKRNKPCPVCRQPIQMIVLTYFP", "experiment": "Inhibition of MDM2 in human U87MG cells assessed as reduction in MDM2 interaction with p53 after 10 mins by quantitative sandwich immune-enzymatic assay", "assay_type": "cell-based"}, "[17]": {"target": "T2, Protein Mdm4 (Homo sapiens)", "experiment": "Inhibition of MDM4 in human SH-SY5Y cells assessed as increase in PUMA mRNA levels at 1 uM after 24 hrs in presence of Nutlin-3 by RT-qPCR analysis", "assay_type": "cell-based", "summary_of_the_method": "as §4"}}, "note": "Activity calls are given as the source filed them. No cut-off for these calls is given here."}
{"compound": "COc1ccc(C2=N[C@H](c3ccc(Cl)cc3)[C@H](c3ccc(Cl)cc3)N2C(=O)N2CCNC(=O)C2)c(OC(C)C)c1", "values": [{"measurement": "Activity", "setting": "SH-SY5Y [1]", "result": 47.1, "unit": "%"}, {"measurement": "Activity", "setting": "U-87 MG [2]", "result": "Active"}]}
{"compound": "O=C(CC(c1ccccc1)c1ccccc1)N[C@@H](Cc1ccc(OCCCNc2ccccn2)cc1)C(=O)O", "values": [{"measurement": "Activity", "setting": "SH-SY5Y [3]", "result": "Dose-dependent effect"}, {"measurement": "Activity", "setting": "U-87 MG [4]", "result": "Dose-dependent effect"}, {"measurement": "Activity", "setting": "SH-SY5Y [5]", "result": "Active"}, {"measurement": "viability at 1 µM", "setting": "SH-SY5Y [6]", "result": 62.4, "unit": "%"}, {"measurement": "IC50", "setting": "SH-SY5Y [7]", "result": 356, "unit": "nM"}, {"measurement": "Activity", "setting": "U-87 MG [8]", "result": "Active"}]}
{"compound": "CCOc1cc(/C=C2\\C(=O)N(c3ccccc3)N=C2C)cc(Cl)c1OCC(=O)OC", "values": [{"measurement": "IC50", "setting": "Protein Mdm4", "result": 847, "unit": "nM"}, {"measurement": "inhibition", "setting": "[9]", "result": "inactive"}, {"measurement": "Activity", "setting": "SH-SY5Y [10]", "result": 47.1, "unit": "%"}, {"measurement": "inhibition", "setting": "[11]", "result": "Active"}, {"measurement": "inhibition", "setting": "[12]", "result": "Active"}, {"measurement": "inhibition", "setting": "[13]", "result": "inactive"}, {"measurement": "Activity", "setting": "U-87 MG [2]", "result": "inactive"}, {"measurement": "inhibition", "setting": "[14]", "result": "Active"}, {"measurement": "inhibition", "setting": "[15]", "result": "Active"}, {"measurement": "IC50", "setting": "[16]", "result": "> 1000", "unit": "nM"}, {"measurement": "inhibition", "setting": "[17]", "result": "Active"}]}
